Marks after values point to notes of the source that are not given here.
Columns and labels:
ruminal microorganisms = test: In vitro ruminal fermentation; settings: 3‐NOP added to the feed at different concentrations, three studies
Method in brief: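 Rumen fermentation was simulated in a chemostat (RUSITEC) as continuous culture of ruminal microorganisms. Each of three studies included a control without additive and one or more groups with test compound added to the feed at differing concentrations.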

[1] = tested on: Salmonella Typhimurium (TA98, TA100, TA1535 and TA1537) and Escherichia coli WP2uvrA; test: Bacterial reverse mutation assays; format: cell-based; settings: up to 5,000 μg/plate, with or without S9‐mix
Wistar rats [2] = test: Prenatal developmental toxicity study; settings: rat, in vivo
Wistar rats [3] = test: Acute inhalation test; format: in vivo
Acute inhalation test = format: in vivo, Wistar rats; settings: Wistar, rat, in vivo, inhaled
[4] = tested on: Holstein Friesian dairy cows; test: Tolerance study in dairy cows; format: in vivo; settings: for Dry matter intake: 56 days
Wistar rats [5] = test: Two‐generation reproduction toxicity study; settings: rat, in vivo
Wistar rats [6] = test: 52‐week oral gavage study; format: in vivo
[7] = Third in vitro rumen fluid trial; settings: 39°C
[8] = ADME in four lactating cows; format: in vivo
[9] = 90.2 mg 3‐NOP/kg feed DM (× 0.8)
[10] = 106.8 mg 3‐NOP/kg feed DM (× 1)
[11] = 220.4 mg 3‐NOP/kg feed DM (× 2)

Q: For O=[N+]([O-])OCCCO [3‐NOP, propan‐1,3‐diol‐mononitrate], which “Methane output in vitro” value (ruminal microorganisms) is on record?
A: reduces methane output significantly

Q: And the Revertant colonies [1]?
A: No increase in the mean number of revertant colonies

Q: And the “Maternal NOAEL” value (Wistar rats [2])?
A: 300 mg/kg bw per day

Q: And the Mortality (Wistar rats [3]; 1 and 5 mg/L)?
A: No mortality occurred

Q: And the “Acute inhalation toxicity class according to the GHS” value (Wistar rats [3]; rat, in vivo)?
A: class 5

Q: What about the “No observed adverse effect concentration (NOAEC)” value (Wistar rats [3]; rat, in vivo) of the same compound?
A: exceed 5 mg/L

Q: What about the LC50 at 4 h (Acute inhalation test) of the same compound?
A: > 5 µg/mL

Q: And the ALT [4, 9]?
A: 27* U/L

Q: And the Albumin [4, 9]?
A: 36 g/L

Q: And the Amylase [4, 9]?
A: 34 U/L

Q: And the Body weight [4, 9]?
A: 676 kg

Q: What about the Body weight change [4, 9] of the same compound?
A: 43.6 kg

Q: What about the Fat yield [4, 9] of the same compound?
A: 0.81 kg/day

Q: And the Fibrinogen [4, 9]?
A: 0.88 g/L

Q: And the Haematocrit [4, 9]?
A: 28* %

Q: What about the “Haemoglobin d56” value [4, 9] of the same compound?
A: 110 g/L

Q: And the “LDH d56” value [4, 9]?
A: 1249 U/L

Q: What about the Mean corpuscular haemoglobin [4, 9] of the same compound?
A: 16.5* pg

Q: And the Milk yield [4, 9]?
A: 28.7 kg/day

Q: What about the “Monocytes d5” value [4, 9] of the same compound?
A: 4.8e+08 L⁻¹

Q: What about the “Monocytes d56” value [4, 9] of the same compound?
A: 3.1e+08 L⁻¹

Q: What about the Ovary absolute size [4, 9] of the same compound?
A: 31.9 g

Q: And the Ovary relative size [4, 9]?
A: 0.048 g per kg final bw

Q: What about the Protein yield [4, 9] of the same compound?
A: 0.92 kg/day

Q: And the Prothrombin time [4, 9]?
A: 27.3* s

Q: What about the Red blood cells [4, 9] of the same compound?
A: 6.52* ×10^12/L

Q: And the Water consumption [4, 9]?
A: 95.9 kg/day

Q: What about the Dry matter intake [4, 9] of the same compound?
A: 22.9 kg/day

Q: What about the ALT [4, 10] of the same compound?
A: 27* U/L

Q: And the Albumin [4, 10]?
A: 36 g/L

Q: What about the Amylase [4, 10] of the same compound?
A: 34 U/L

Q: What about the Body weight [4, 10] of the same compound?
A: 675 kg

Q: And the Body weight change [4, 10]?
A: 42.2 kg

Q: What about the Ca [4, 10] of the same compound?
A: 2.47* mmol/L

Q: What about the Energy corrected milk [4, 10] of the same compound?
A: 22.7 kg/day

Q: What about the Fat yield [4, 10] of the same compound?
A: 0.74 kg/day

Q: And the Fibrinogen [4, 10]?
A: 0.93 g/L

Q: And the Haematocrit [4, 10]?
A: 28* %

Q: What about the “Haemoglobin d56” value [4, 10] of the same compound?
A: 109 g/L

Q: What about the “LDH d56” value [4, 10] of the same compound?
A: 1245 U/L

Q: What about the Milk yield [4, 10] of the same compound?
A: 27.5 kg/day

Q: What about the “Monocytes d5” value [4, 10] of the same compound?
A: 4.6e+08 L⁻¹

Q: And the Ovary absolute size [4, 10]?
A: 29.7 g

Q: What about the Ovary relative size [4, 10] of the same compound?
A: 0.040 g per kg final bw

Q: And the Protein yield [4, 10]?
A: 0.88 kg/day

Q: And the Red blood cells [4, 10]?
A: 6.39* ×10^12/L

Q: And the Total cholesterol [4, 10]?
A: 4.18* mmol/L

Q: And the Triglycerides [4, 10]?
A: 0.130 mmol/L

Q: What about the Water consumption [4, 10] of the same compound?
A: 94.6 kg/day

Q: What about the Dry matter intake [4, 10] of the same compound?
A: 22.8 kg/day

Q: What about the ALT [4, 11] of the same compound?
A: 24* U/L

Q: And the Albumin [4, 11]?
A: 35* g/L

Q: What about the Amylase [4, 11] of the same compound?
A: 31* U/L

Q: What about the Body weight [4, 11] of the same compound?
A: 670 kg

Q: What about the Body weight change [4, 11] of the same compound?
A: 36.6 kg

Q: What about the Ca [4, 11] of the same compound?
A: 2.40 mmol/L

Q: And the Energy corrected milk [4, 11]?
A: 24.7* kg/day

Q: And the Fat yield [4, 11]?
A: 0.89* kg/day

Q: What about the Fibrinogen [4, 11] of the same compound?
A: 1.00* g/L

Q: And the Haematocrit [4, 11]?
A: 27* %

Q: And the “Haemoglobin d56” value [4, 11]?
A: 103* g/L

Q: What about the “LDH d56” value [4, 11] of the same compound?
A: 1034* U/L

Q: And the Mean corpuscular haemoglobin [4, 11]?
A: 16 pg

Q: And the Milk yield [4, 11]?
A: 27.5 kg/day

Q: And the “Monocytes d5” value [4, 11]?
A: 0.43* ×10^9/L

Q: What about the Ovary absolute size [4, 11] of the same compound?
A: 25.8* g

Q: And the Protein yield [4, 11]?
A: 0.91 kg/day

Q: What about the Prothrombin time [4, 11] of the same compound?
A: 27.0* s

Q: And the Red blood cells [4, 11]?
A: 6.42* ×10^12/L

Q: What about the Total cholesterol [4, 11] of the same compound?
A: 4.18* mmol/L

Q: And the Triglycerides [4, 11]?
A: 0.124* mmol/L

Q: What about the Water consumption [4, 11] of the same compound?
A: 87.0* kg/day

Q: What about the Dry matter intake [4, 11] of the same compound?
A: 21.8* kg/day

Q: What about the “Number of cows with signs of liver chronic inflammation (out of 8)” value (shortened to “Number of cows”) ([4]; 0.8× group (control 2)) of the same compound?
A: 0

Q: What about the “Number of cows” value ([4]; 1× group (control 2)) of the same compound?
A: 3

Q: And the “DM intake less than in the control group” value ([4]; 2× group)?
A: 4%

Q: And the “Energy corrected milk yield increase compared with the control” value ([4]; 2× group)?
A: 7%

Q: What about the “Number of cows” value ([4]; 2× group (control 2)) of the same compound?
A: 5

Q: What about the “NOAEL for parental toxicity” value (Wistar rats [5]) of the same compound?
A: 100 mg/kg bw per day

Q: What about the “NOAEL for reproduction and developmental toxicity” value (Wistar rats [5]) of the same compound?
A: at least 100 mg/kg bw per day

Q: And the NOAEL (Wistar rats [6]; females)?
A: 600 mg 3‐NOP/kg bw per day

Q: What about the NOAEL (Wistar rats [6]; males) of the same compound?
A: 100 mg 3‐NOP/kg bw per day

Q: And the “3‐NOP concentration remaining after 16 h” value ([7]; 1 mg/L, anaerobic, n = 6)?
A: 0.7%

Q: What about the “3‐NOP concentration remaining after 16 h” value ([7]; aerobic control, n = 2) of the same compound?
A: 27.9%

Q: What about the “Radioactivity excreted via faeces, mean” value ([8]; 1.8 g/animal per day, 7 days) of the same compound?
A: 2.7 % of radioactivity totally app

Q: And the “Radioactivity excreted via milk, mean” value ([8]; 1.8 g/animal per day, 7 days)?
A: 16.82 % of radioactivity totally app

Q: And the “Radioactivity excreted via urine, mean” value ([8]; 1.8 g/animal per day, 7 days)?
A: 4 % of radioactivity totally app

Q: What about the “Radioactivity remaining in the total tissues” value ([8]; 1.8 g/animal per day, 7 days) of the same compound?
A: 6.2 % of radioactivity totally app

Q: What about the Total radioactivity excreted ([8]; 1.8 g/animal per day, 7 days) of the same compound?
A: 23.5%

Q: And the “Total recovery at sacrifice” value ([8]; 1.8 g/animal per day, 7 days)?
A: approximately 30%

Q: What about the “3‐NOP and NOPA in total excreta, worst‐case scenario” value ([8]; dairy cows) of the same compound?
A: ≤ 0.2%

Q: And the “Residue in milk, not found above the LOQ” value ([8]; in vivo)?
A: < 8 μg 3‐NOP‐equivalents/kg

Q: And the “Residue in tissues, not found above the LOQ” value ([8]; in vivo)?
A: < 21 μg 3‐NOP‐equivalents/kg

Q: What about the Amount in urine ([8]; urine of one animal (day 2–day 6)) of the same compound?
A: 0.1 % of the dose

Reference: PMC8603004 (EFSA Journal, 2021)
